Measurements pooled from the literature.
Each line is one published result; the experiments were not run side by side.
Read-out: metabolic stability

CCOc1c(O)cc(Br)c2c1CN1CCc3cc(OCC(F)F)c(O)cc3[C@@H]1C2
scaled CLint (mouse, liver S9; 2 µM, pH 7.4): 1040 mL/min/kg

Cc1cc(Cl)c(Cl)cc1NC(=O)c1ccc(N2CCNCC2)c([N+](=O)[O-])c1
scaled CLint (CD-1 mouse, liver microsomes; 1 µM, 1 h, pH 7.4): 21 mL/min/kg

CN[C@@H]1CCN(c2ccc(Nc3cc(NC4CC4)n4ncc(C#N)c4n3)cc2NC(C)=O)C1
scaled CLint (male CD-1 mouse, hepatocytes; 1 µM, serum-free): 126 mL/min/kg

Cc1ccc(-c2nc3ccccc3s2)cc1NC(=O)c1cc([N+](=O)[O-])c(F)cc1F
scaled CLint (CD-1 mouse, liver microsomes; 1 µM, 1 h, pH 7.4): 52 mL/min/kg

COc1cc(C2Oc3cc([C@H]4Oc5cc(O)cc(O)c5C(=O)[C@@H]4O)ccc3OC2CO)ccc1O (stereo partly drawn)
scaled CLint (mouse, liver microsomes; 1 µM): 66.5 mL/min/kg

Cc1cc(NC(=O)Cc2ccc(F)c(C#N)c2)n(CC2CCCCC2)n1
scaled CLint (mouse, liver microsomes): 2970 mL/min/kg

CC(=O)Nc1cc(Nc2cc(NC3CC3)n3ncc(C#N)c3n2)ccc1N(C)C[C@@H]1CCCN1
scaled CLint (male CD-1 mouse, hepatocytes; 1 µM, serum-free): 171 mL/min/kg

Cc1ccc(F)c2cc(C(=O)N[C@@H]3CCC[C@H](N4CCN(S(C)(=O)=O)CC4)C3)[nH]c12
scaled CLint (mouse, hepatocytes; 0.5 µM, 1 h): 328 mL/min/kg

O=C(c1ccc(F)cc1)C1CCN(CCn2c(=O)[nH]c3ccccc3c2=O)CC1
scaled CLint (mouse, liver microsomes): 376 mL/min/kg

Cc1ccc(F)c2cc(C(=O)N[C@@H]3CCC[C@H](c4ccncc4)C3)[nH]c12
scaled CLint (mouse, hepatocytes; 0.5 µM, 1 h): 399 mL/min/kg

Cc1ccc(-c2nc3ccccc3s2)cc1NC(=O)c1cc([N+](=O)[O-])c(N2CCN(C)CC2)cc1Cl
scaled CLint (CD-1 mouse, liver microsomes; 1 µM, 1 h, pH 7.4): 105 mL/min/kg

CCCN(C)Cc1cc(-c2[nH]c3cccc(F)c3c(=O)c2C)ccc1Cc1ccc(OC(F)(F)F)cc1
scaled CLint (mouse, liver microsomes): 1570 mL/min/kg

O=c1ccc2ccc(O)cc2o1
scaled CLint (mouse, liver S9; 2 µM, pH 7.4): 2120 mL/min/kg

Cc1ccc(F)c2cc(C(=O)N[C@@H]3CCC[C@H](N4CCN(C)C(=O)C4)C3)[nH]c12
scaled CLint (mouse, hepatocytes; 0.5 µM, 1 h): 164 mL/min/kg

O=C(Nc1cncc(-c2nc3ccccc3o2)c1)c1ccc(N2CCNCC2)c([N+](=O)[O-])c1
scaled CLint (CD-1 mouse, liver microsomes; 1 µM, 1 h, pH 7.4): 10 mL/min/kg
